ChEMBL document CHEMBL1142195, “A novel nonnucleoside analogue that inhibits human immunodeficiency virus type 1 isolates resistant to current nonnucleoside reverse transcriptase inhibitors” (Antimicrob Agents Chemother, 2007)

Legend:
Format in all cases: functional, organism-based
[1] = system: Human immunodeficiency virus 1; experiment: Antiviral activity against HIV1 isolate with RT K103N-V108I-P225H mutation
How it was run: (§1)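 VSV-G-pseudotyped pNL4-3.Luc.R−E− molecular clones carrying the RT mutations, single-round infection of HeLa-JC53 cells (15,000/well) at MOI 0.03. Compounds serially diluted 1:4 in DMSO then in phenol red-free DMEM with 2% FBS, final DMSO 0.2%. Incubated 48 h at 37°C, 5% CO2. Luciferase read-out by chemiluminescence gives the EC50. Fold change is relative to wt virus, mean of two tests.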

[2] = system: Human immunodeficiency virus 1; experiment: Antiviral activity against HIV1 isolate with RT K103N-F227L mutation; how it was run: as §1
[3] = system: Human immunodeficiency virus 1; experiment: Antiviral activity against HIV1 isolate V106I-Y188L mutant
[4] = system: Human immunodeficiency virus 1; experiment: Antiviral activity against HIV1 isolate with RT G190A mutation; how it was run: as §1
[5] = system: Human immunodeficiency virus 1; experiment: Antiviral activity against HIV1 isolate with RT K103N-Y188L mutation; how it was run: as §1
[6] = system: Human immunodeficiency virus 1; experiment: Antiviral activity against HIV1 isolate with RT K103N-K101Q-P225H mutation; how it was run: as §1
[7] = system: Human immunodeficiency virus 1; experiment: Antiviral activity against HIV1 isolate with RT K103N-V108I-A98G mutation; how it was run: as §1
[8] = system: Human immunodeficiency virus 1; experiment: Antiviral activity against HIV1 isolate with RT A98G mutation; how it was run: as §1
[9] = system: Human immunodeficiency virus 1; experiment: Antiviral activity against HIV1 isolate with RT V106I mutation; how it was run: as §1
[10] = system: Human immunodeficiency virus 1; experiment: Antiviral activity against HIV1 isolate with RT Y181C mutation; how it was run: as §1
[11] = system: Human immunodeficiency virus 1; experiment: Antiviral activity against wild type HIV1
[12] = system: Human immunodeficiency virus 1; experiment: Antiviral activity against HIV1 isolate with RT K103N mutation; how it was run: as §1
[13] = system: Human immunodeficiency virus 1; experiment: Antiviral activity against HIV1 isolate with RT K103N-Y181C mutation; how it was run: as §1
[14] = system: Human immunodeficiency virus 1; experiment: Antiviral activity against HIV1 isolate with RT K103N-P225H mutation; how it was run: as §1
[15] = system: Human immunodeficiency virus 1; experiment: Antiviral activity against HIV1 isolate with RT K103N-V108I mutation; how it was run: as §1
[16] = system: Human immunodeficiency virus 1; experiment: Antiviral activity against HIV1 isolate with RT K103N-K101Q mutation; how it was run: as §1
[17] = system: Human immunodeficiency virus 1; experiment: Antiviral activity against HIV1 isolate with RT K103N-L100I mutation; how it was run: as §1
[18] = system: Human immunodeficiency virus 1; experiment: Antiviral activity against HIV1 isolate with RT G190S mutation; how it was run: as §1
[19] = system: Human immunodeficiency virus 1; experiment: Antiviral activity against HIV1 isolate with RT Y188L mutation; how it was run: as §1
[20] = system: Human immunodeficiency virus 1; experiment: Antiviral activity against HIV1 isolate with RT K101E mutant; how it was run: as §1

## O=C1Nc2ccc(Cl)cc2[C@@](C#CC2CC2)(C(F)(F)F)O1 [EFAVIRENZ]
[1]
  EC50: 77.1 nM
[2]
  EC50: 2.26 nM
[3]
  EC50: 136 nM
[4]
  EC50: 0.48 nM
[5]
  EC50: > 2500 nM
[6]
  EC50: 78.4 nM
[7]
  EC50: 67.9 nM
[8]
  EC50: 0.64 nM
[9]
  EC50: 0.27 nM
[10]
  EC50: 0.33 nM
[11]
  EC50: 0.17 nM
[12]
  EC50: 2.73 nM
[13]
  EC50: 4.24 nM
[14]
  EC50: 34.9 nM
[15]
  EC50: 8.63 nM
[16]
  EC50: 12.7 nM
[17]
  EC50: 258 nM
[18]
  EC50: 14.3 nM
[19]
  EC50: 24.4 nM
[20]
  EC50: 0.74 nM
